According to ChEMBL document CHEMBL3414521, “Discovery of the 2-phenyl-4,5,6,7-Tetrahydro-1H-indole as a novel anti-hepatitis C virus targeting scaffold” (Eur J Med Chem, 2015):
The source made the active and inactive calls. The rule behind the calls is not given here.

Columns and labels:
[1] = Cytotoxicity against human Huh7.5 cells after 48 hrs by MTS assay; assay type: cell-based; details: huh-7, 48 h
In short: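 Parental Huh7.5 cells grown in DMEM with 10% FCS without G418, 37 °C, 5% CO2; treated at 6–8 doses for 48 h. Viability by MTS bioreduction to formazan; CC50 as concentration halving MTS conversion relative to DMSO controls, mean ± SD of three independent experiments.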

[2] = test system: Hepatitis C virus; experiment: Antiviral activity against HCV genotype 1b infected in HuH7/Rep-Feo1b cells at 50 uM by firefly luciferase reporter gene assay; assay type: functional, Hepacivirus hominis; details: Huh-7
In short: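 Replicon reporter cells (gt 1b in Huh7/Rep-Feo1b, firefly luciferase; gt 2a in Huh7.5-FGR-JC1-Rluc2A, Renilla luciferase) kept in DMEM with 10% FCS and 0.5 mg/mL G418, 37 °C, 5% CO2. About 1×10^4 cells per well were treated at 50 μM for 48 h in 1.0% DMSO. Luciferase signal was read relative to DMSO-treated cells as % inhibition.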

[3] = test system: Hepatitis C virus; experiment: Antiviral activity against HCV genotype 1b infected in HuH7/Rep-Feo1b cells by firefly luciferase reporter gene assay; assay type: functional, cell-based, Hepacivirus hominis; details: Huh-7
In short: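 Huh7 cells carrying autonomously replicating gt 1b replicon with firefly luciferase reporter; ~1×10^4 cells/well treated 48 h, 1.0% DMSO final. Primary screen at 50 μM; actives titrated over 8–12 quarter-log dilutions. Luciferase signal relative to DMSO-treated controls; EC50 from dose-response curves, mean ± SD of three independent experiments.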

[4] = Selectivity index, ratio of CC50 for human Huh7.5 cells to EC50 for HCV genotype 1b infected in HuH7/Rep-Feo1b cells; parameters: species or system Huh-7
[5] = test system: Hepatitis C virus; experiment: Antiviral activity against HCV genotype 2a infected in HuH7.5-FGR-JC1_Rluc2A cells at 50 uM by […] luciferase reporter gene assay; assay type: functional, Hepacivirus hominis
[6] = test system: Hepatitis C virus; experiment: Antiviral activity against HCV genotype 2a infected in HuH7.5-FGR-JC1_Rluc2A cells by […]; assay type: functional, Hepacivirus hominis
[7] = Selectivity index, ratio of CC50 for human Huh7.5 cells to EC50 for HCV genotype 2a infected in HuH7.5-FGR-JC1_Rluc2A cells; parameters: species or system Huh-7
[8] = test system: Hepatitis C virus; experiment: Antiviral activity against HCV genotype 1b infected in human MH14 cells assessed as inhibition of replication after 48 hrs by RT-PCR analysis; assay type: functional; details: Hepacivirus hominis
In short: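 Stable gt 1b subgenomic replicon cells (MH-14), reporter-free, exposed to compound; total RNA isolated by spin-column kit, quantified spectrophotometrically, and HCV RNA measured by quantitative RT-PCR.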

[9] = test system: Hepacivirus hominis; experiment: Inhibition of recombinant HCV hexa histidine-tagged NS5B Cdelta21 RNA dependent RNA polymerase expressed in Escherichia coli at 50 uM after 60 mins by liquid scintillation counting analysis
[10] = test system: Hepatitis C virus (isolate Con1); experiment: Inhibition of HCV Con1 genotype 1b C-terminal His-tagged NS3 helicase lacking N-terminal protease using fluorescent DNA as substrate at 500 uM
In short: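 Molecular beacon unwinding assay: 12.5 nM NS3h, 5 nM fluorescent DNA substrate, 1 mM ATP, 25 mM MOPS pH 6.5, 1.25 mM MgCl2, 5% DMSO, 5 µg/ml BSA, 0.01% Tween20, 0.05 mM DTT; compounds up to 500 μM.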

[11] = Inhibition of HCV Con1 genotype 1b C-terminal His-tagged NS3 helicase lacking N-terminal protease using ATP/RNA as substrate after 15 mins by malachite green-based assy; parameters: species or system Hepatitis C virus (isolate Con1)
In short: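 NS3h (con1 gt 1b, C-terminal His-tag, protease-deleted) at 4 nM with 1 μM polyU RNA (nucleotide), 25 mM MOPS pH 6.5, 1.25 mM MgCl2, 1 mM ATP, 33 µg/ml BSA, 0.07% Tween 20, 0.3 mM DTT, 10% DMSO; started with ATP, 15 min, 37 °C. Phosphate by malachite green, A630. Two-fold series 0.5 mM–0.78 µM, duplicate; variable-slope fit, mean ± SD.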

[12] = test system: Internal ribosome entry site (IRES); experiment: Effect on HCV IRES-mediated translation infected in human Huh 7.5 cells by dual-glo luciferase assay; assay type: cell-based; details: Hepacivirus hominis
[13] = target: T1, Prostaglandin G/H synthase 2 (Homo sapiens, UniProt P35354); experiment: Effect on cyclooxygenase-2 (unknown origin)-mediated HCV replication in human MH14 cells transfected with pCOX-2-Fluc by luciferase reporter gene assay; assay type: ADME, cell-based
T1 sequence (P35354 whole entry): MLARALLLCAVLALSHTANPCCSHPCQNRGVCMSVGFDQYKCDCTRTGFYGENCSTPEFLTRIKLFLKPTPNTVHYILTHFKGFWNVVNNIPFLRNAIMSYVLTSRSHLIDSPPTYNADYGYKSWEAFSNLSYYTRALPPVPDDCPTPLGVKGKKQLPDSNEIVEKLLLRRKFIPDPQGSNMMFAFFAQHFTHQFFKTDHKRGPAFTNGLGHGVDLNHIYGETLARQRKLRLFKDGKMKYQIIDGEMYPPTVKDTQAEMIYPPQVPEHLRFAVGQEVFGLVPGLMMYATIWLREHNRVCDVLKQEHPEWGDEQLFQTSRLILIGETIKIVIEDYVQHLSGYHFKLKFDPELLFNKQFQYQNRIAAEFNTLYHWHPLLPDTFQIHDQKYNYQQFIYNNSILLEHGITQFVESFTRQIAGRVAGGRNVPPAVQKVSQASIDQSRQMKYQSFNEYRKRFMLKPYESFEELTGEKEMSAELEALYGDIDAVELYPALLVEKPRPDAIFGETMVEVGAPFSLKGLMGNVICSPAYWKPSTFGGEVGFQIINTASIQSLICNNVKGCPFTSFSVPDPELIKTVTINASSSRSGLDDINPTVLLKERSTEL
In short: (§1)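 MH-14 replicon cells transfected with 300 ng of the reporter plasmid (pCOX-2-FLuc, pHO-1-Luc, pISRE-Luc or p3xARE-Luc); 16 h later treated with compound at 5, 10 and 25 μM or DMSO for 48 h. Firefly luciferase read, normalized to Renilla luciferase for transfection efficiency.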

[14] = target: T2, Heme oxygenase 1 (Homo sapiens, UniProt P09601); experiment: Effect on heme oxygenase-1 (unknown origin)-mediated HCV replication in human MH14 cells transfected with pHO-1-Luc by luciferase reporter gene assay; assay type: ADME, cell-based; in short: as §1
T2 sequence (P09601 whole entry): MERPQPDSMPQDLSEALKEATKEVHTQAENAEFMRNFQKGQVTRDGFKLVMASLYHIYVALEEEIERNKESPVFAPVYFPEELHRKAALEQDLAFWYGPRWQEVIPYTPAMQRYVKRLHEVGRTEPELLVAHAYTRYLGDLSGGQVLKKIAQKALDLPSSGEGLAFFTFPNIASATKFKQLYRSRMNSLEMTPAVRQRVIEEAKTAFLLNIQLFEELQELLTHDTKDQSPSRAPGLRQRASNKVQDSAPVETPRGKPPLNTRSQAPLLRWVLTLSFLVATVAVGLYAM

[15] = Effect on interferon-stimulated response element (unknown origin)-mediated HCV replication in human MH14 cells transfected with pISRE-Luc by luciferase reporter gene assay; assay type: ADME, cell-based; in short: as §1
[16] = Effect on anti-oxidant response element (unknown origin)-mediated HCV replication in human MH14 cells transfected with p3xARE-Luc by luciferase reporter gene assay; assay type: ADME, cell-based; in short: as §1

| SMILES | CC50 [1] [µM] | inhibition at 50 µM [2] [%] | EC50 [3] [µM] | Ratio CC50/EC50 [4] | inhibition at 50 µM [5] [%] | EC50 [6] [µM] | Ratio CC50/EC50 [7] | inhibition [8] | inhibition [9] | inhibition [10] | IC50 [11] [µM] | inhibition [12] | inhibition (INH) [13] | inhibition (INH) [14] | inhibition (INH) [15] | inhibition (INH) [16] |
| --- | --- | --- | --- | --- | --- | --- | --- | --- | --- | --- | --- | --- | --- | --- | --- | --- |
| c1ccc(Cn2c(-c3ccccc3)cc3c2CCCC3)cc1 | 80.8 | 95 | 7.9 | 10 | 99 | 2.6 | 32 | Dose-dependent effect | inactive | inactive | > 1000 | inactive | Not Active | Not Active | Not Active | Not Active |
| O=[N+]([O-])c1ccc(-c2cc3c(n2Cc2ccccc2)CCCC3)cc1 | > 200 | 75 | 15 | 13 | 98 | 7.3 | 27 |  | inactive | inactive | > 1000 |  |  |  |  |  |
| Fc1ccc(-n2c(-c3ccccc3)cc3c2CCCC3)cc1 | > 200 | 71 | 29.2 | >7 | 66 | 12.3 | >16 |  | inactive | inactive | > 1000 |  |  |  |  |  |
